Data as given in ChEMBL document CHEMBL1131291, “Rational design, synthesis, and X-ray structure of selective noncovalent thrombin inhibitors” (J Med Chem, 1998).

Legend:
Serine protease 1 [1] = target: T1, Serine protease 1 (Bos taurus, UniProt P00760); experiment: In vitro inhibition was measured against […] bovine pancreatic trypsin.
T1 sequence (P00760 whole entry): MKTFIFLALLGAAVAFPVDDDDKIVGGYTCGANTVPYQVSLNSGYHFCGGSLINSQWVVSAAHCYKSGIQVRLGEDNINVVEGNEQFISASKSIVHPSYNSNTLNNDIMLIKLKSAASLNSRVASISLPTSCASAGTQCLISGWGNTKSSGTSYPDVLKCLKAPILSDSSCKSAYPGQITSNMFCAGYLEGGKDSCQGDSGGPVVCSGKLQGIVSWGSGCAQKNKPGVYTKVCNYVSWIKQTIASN
Procedure, shortened: (§1)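 Trypsin at 260 pM final was run with Pefachrome TRY substrate in 100 mM sodium phosphate pH 7.4, 100 mM NaCl and 0.1% BSA, at 25 °C. Inhibitor was pre-mixed with substrate and the reaction started with enzyme. Absorbance at 405 nm (p-nitroaniline) was read over 30 min. Ki was fitted to the Dixon equation by weighted linear regression; triplicate, mean ± SD.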

Coagulation factor X [2] = target: T2, Coagulation factor X (Homo sapiens, UniProt P00742); experiment: In vitro inhibition was measured against Human Coagulation factor X; […]
Procedure, shortened: (§2)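 Factor Xa was used at 30 pM final, with Pefachrome Xa substrate, in phosphate buffer pH 7.4 with 100 mM NaCl and 0.1% BSA, at 25 °C. The enzyme-initiated reaction was followed as the 405 nm increase for 30 min. Inhibitor was diluted from a cremophor/ethanol solution. Ki came from weighted Dixon-plot regression; triplicate determinations.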

Prothrombin = Prothrombin (Homo sapiens, UniProt P00734); experiment: In vitro inhibition was measured against Human Thrombin.
Coagulation factor X [3] = target: T2, Coagulation factor X; experiment: In vitro inhibition was measured against Human Coagulation factor X; procedure, shortened: as §2
Serine protease 1 [4] = target: T1, Serine protease 1; experiment: In vitro inhibition was measured against Bovine pancreatic trypsin.; procedure, shortened: as §1

T2 sequence (P00742 41-179 limits assumed): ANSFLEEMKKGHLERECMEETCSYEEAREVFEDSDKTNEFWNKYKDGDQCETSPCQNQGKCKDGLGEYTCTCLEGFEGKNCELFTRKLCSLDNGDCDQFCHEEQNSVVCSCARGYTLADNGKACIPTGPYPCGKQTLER
T2 sequence (P00742 235-488 limits assumed): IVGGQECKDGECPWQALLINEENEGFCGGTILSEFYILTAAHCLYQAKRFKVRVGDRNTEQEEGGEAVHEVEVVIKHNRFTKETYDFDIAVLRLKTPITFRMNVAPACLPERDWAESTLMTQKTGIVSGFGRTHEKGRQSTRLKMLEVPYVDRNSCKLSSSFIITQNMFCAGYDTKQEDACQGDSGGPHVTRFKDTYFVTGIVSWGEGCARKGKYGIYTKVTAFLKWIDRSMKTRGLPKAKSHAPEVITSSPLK

| Compound | Ki (Serine protease 1 [1]) [µM] | Ki (Coagulation factor X [2]) | Ki (Prothrombin) [µM] | Ki (Coagulation factor X [3]) [µM] | Ki (Serine protease 1 [4]) [µM] |
| --- | --- | --- | --- | --- | --- |
| NC(N)=NCCCNC(=O)[C@@H]1CS[C@H]2CC[C@@H](N)C(=O)N21.O=C(O)C(F)(F)F | 25.1 | Not Active | 10.3 | – | – |
| NC(N)=NCCCNC(=O)[C@@H]1CS[C@H]2CC[C@H](N)C(=O)N21 | 13.3 | – | 5.1 | > 33.7 | – |
| N=C(N)NCCCNC(=O)[C@@H]1CS[C@H]2CC[C@H](NS(=O)(=O)c3cccc4ccccc34)C(=O)N21 | – | – | – | 17.8 | 19.6 |
| N=C(N)NCCCNC(=O)[C@@H]1CS[C@H]2CC[C@@H](NS(=O)(=O)c3cccc4ccccc34)C(=O)N21 | 3.4 | – | 0.751 | 6.78 | – |
| NC(N)=NCCCCNC(=O)[C@@H]1CS[C@H]2CC[C@@H](N)C(=O)N21.O=C(O)C(F)(F)F | 5.36 | Not Active | 62.4 | – | – |
| NC(N)=NCCCCNC(=O)[C@@H]1CS[C@H]2CC[C@H](N)C(=O)N21.O=C(O)C(F)(F)F | 3.58 | Not Active | 19.5 | – | – |
| N=C(N)NCCCNC(=O)[C@@H]1CS[C@H]2CC[C@H](NS(=O)(=O)Cc3ccccc3)C(=O)N21 | 7.9 | – | 0.111 | > 33.7 | – |
| N=C(N)NCCCNC(=O)[C@@H]1CS[C@H]2CC[C@@H](NS(=O)(=O)Cc3ccccc3)C(=O)N21 | 5.1 | – | – | 26 | – |
